Laboratory results as given in ChEMBL document CHEMBL2203123, “Synthesis and biological evaluation of some hydrazone derivatives as new anticandidal and anticancer agents” (Eur J Med Chem, 2012).
Values after ≈ are worked out from the molar mass of the structure shown.

Experiments:
[1] = tested on: Salmonella typhimurium; experiment: Genotoxicity against Salmonella typhimurium TA1535/pSK1002 assessed as induction ratio at 0.63 mg/ml by umuC assay in absence of S9 fraction; format: toxicity, organism-based; conditions: salmonella enterica subsp. enterica serovar typhimurium
Summary of the method: (§1)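 umuC Easy CS: TA1535/pSK1002 grown overnight in ampicillin TG medium at 37 °C, then exposed 2 h at 37 °C to compounds at 5, 2.5, 1.25, 0.63 mg/mL with or without S9. Diluted into fresh medium for 2 h growth (OD600), then β-galactosidase with ONPG 30 min at 28 °C, OD420. Positive controls 2-aminoanthracene (+S9), […] (−S9).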

[2] = tested on: Salmonella typhimurium; experiment: Genotoxicity against Salmonella typhimurium TA100 assessed as fold increase in revertants at 0.3125 mg/ml after 90 mins by Ames MPF test in absence of S9 fraction relative to baseline; format: toxicity, organism-based; conditions: salmonella enterica subsp. enterica serovar typhimurium, 1.5 h
Summary of the method: (§2)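 Ames MPF fluctuation test, TA98 and TA100: overnight cultures reincubated 90 min, then exposed 90 min at 37 °C to compounds at 0.156-5 mg/mL (in DMSO) with or without 4.5% v/v S9; indicator medium added, 48 wells per sample scored yellow after 48 h, triplicate. Fold over baseline = mean positive wells / (mean of DMSO control + 1 SD).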

[3] = tested on: Salmonella typhimurium; experiment: Genotoxicity against Salmonella typhimurium TA1535/pSK1002 assessed as growth factor ratio at 0.63 mg/ml by umuC assay in absence of S9 fraction; format: toxicity, organism-based; conditions: salmonella enterica subsp. enterica serovar typhimurium; summary of the method: as §1
[4] = tested on: Nakaseomyces glabratus; experiment: Antifungal activity against Candida glabrata Anadolu University clinical isolate after 24 hrs by microdilution susceptibility assay; format: functional
Summary of the method: (§3)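 Broth microdilution in Mueller Hinton Broth, compounds from DMSO stocks diluted serially; inocula standardized to 10^6 CFU/mL (McFarland 0.5) from overnight MHB cultures. Plates held 37 °C for 24 h; MIC taken as first well without turbidity, aided by 1% tetrazolium violet added for 3 h at 37 °C. Ketoconazole reference.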

[5] = tested on: Salmonella typhimurium; experiment: Genotoxicity against Salmonella typhimurium TA1535/pSK1002 assessed as induction ratio at 2.5 mg/ml by umuC assay in presence of S9 fraction; format: toxicity, organism-based; conditions: salmonella enterica subsp. enterica serovar typhimurium; summary of the method: as §1
[6] = tested on: Salmonella typhimurium; experiment: Genotoxicity against Salmonella typhimurium TA1535/pSK1002 assessed as growth factor ratio at 5 mg/ml by umuC assay in absence of S9 fraction; format: toxicity, organism-based; conditions: salmonella enterica subsp. enterica serovar typhimurium; summary of the method: as §1
[7] = tested on: Salmonella typhimurium; experiment: Genotoxicity against Salmonella typhimurium TA98 assessed as fold increase in revertants at 0.156 mg/ml after 90 mins by Ames MPF test in absence of S9 fraction relative to baseline; format: toxicity, organism-based; conditions: salmonella enterica subsp. enterica serovar typhimurium, 1.5 h; summary of the method: as §2
[8] = tested on: Candida albicans; experiment: Antifungal activity against Candida albicans clinical isolate after 24 hrs by microdilution susceptibility assay; format: functional; summary of the method: as §3
[9] = tested on: Candida parapsilosis; experiment: Antifungal activity against Candida parapsilosis NRRL Y-12696 after 24 hrs by microdilution susceptibility assay; format: functional; conditions: Lodderomyces parapsilosis, NRRL Y-12696, 24 h; summary of the method: as §3
[10] = tested on: Salmonella typhimurium; experiment: Genotoxicity against Salmonella typhimurium TA100 assessed as fold increase in revertants at 0.156 mg/ml after 90 mins by Ames MPF test in presence of S9 fraction relative to baseline; format: toxicity, organism-based; conditions: salmonella enterica subsp. enterica serovar typhimurium, s9, 1.5 h; summary of the method: as §2
[11] = Genotoxicity against Salmonella typhimurium TA1535/pSK1002 assessed as induction ratio at 1.25 mg/ml by umuC assay in presence of S9 fraction; format: toxicity, organism-based; conditions: salmonella enterica subsp. enterica serovar typhimurium, Salmonella typhimurium TA1535/pSK1002 with S9 fraction; summary of the method: as §1
[12] = tested on: Candida albicans; experiment: Antifungal activity against Candida albicans ATCC 10231 after 24 hrs by microdilution susceptibility assay; format: functional; conditions: ATCC 10231, 24 h; summary of the method: as §3
[13] = tested on: Salmonella typhimurium; experiment: Genotoxicity against Salmonella typhimurium TA98 assessed as fold increase in revertants at 2.5 mg/ml after 90 mins by Ames MPF test in presence of S9 fraction relative to baseline; format: toxicity, organism-based; conditions: salmonella enterica subsp. enterica serovar typhimurium, s9, 1.5 h; summary of the method: as §2
[14] = tested on: Salmonella typhimurium; experiment: Genotoxicity against Salmonella typhimurium TA100 assessed as fold increase in revertants at 1.25 mg/ml after 90 mins by Ames MPF test in absence of S9 fraction relative to baseline; format: toxicity, organism-based; conditions: salmonella enterica subsp. enterica serovar typhimurium, 1.5 h; summary of the method: as §2
[15] = tested on: Cyberlindnera jadinii; experiment: Antifungal activity against Candida utilis NRRL Y-900 after 24 hrs by microdilution susceptibility assay; format: functional; conditions: Williopsis jadinii, NRRL Y-900, 24 h; summary of the method: as §3
[16] = tested on: Salmonella typhimurium; experiment: Genotoxicity against Salmonella typhimurium TA100 assessed as fold increase in revertants at 0.3125 mg/ml after 90 mins by Ames MPF test in presence of S9 fraction relative to baseline; format: toxicity, organism-based; conditions: salmonella enterica subsp. enterica serovar typhimurium, s9, 1.5 h; summary of the method: as §2
[17] = tested on: A549; experiment: Cytotoxicity against human A549 cells after 24 hrs by XTT assay; format: functional, cell-based; conditions: A549, 24 h
Summary of the method: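 A549 cells in RPMI 1640 with 10% fetal calf serum, penicillin/streptomycin, 37 °C, 5% CO2; 20,000 cells/well seeded, after 24 h exposed to compounds at 0.00316 µM-10 mM for 24 h. XTT mitochondrial activity read at 480 nm (reference 680 nm) after 3 h; % inhibition per concentration, IC50 by non-linear regression.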

[18] = tested on: Salmonella typhimurium; experiment: Genotoxicity against Salmonella typhimurium TA98 assessed as fold increase in revertants at 1.25 mg/ml after 90 mins by Ames MPF test in presence of S9 fraction relative to baseline; format: toxicity, organism-based; conditions: salmonella enterica subsp. enterica serovar typhimurium, s9, 1.5 h; summary of the method: as §2
[19] = tested on: Salmonella typhimurium; experiment: Genotoxicity against Salmonella typhimurium TA1535/pSK1002 assessed as growth factor ratio at 2.5 mg/ml by umuC assay in presence of S9 fraction; format: toxicity, organism-based; conditions: salmonella enterica subsp. enterica serovar typhimurium; summary of the method: as §1
[20] = tested on: Pichia kudriavzevii; experiment: Antifungal activity against Candida krusei NRRL Y-7179 after 24 hrs by microdilution susceptibility assay; format: functional; conditions: NRRL Y-7179, 24 h; summary of the method: as §3
[21] = tested on: Salmonella typhimurium; experiment: Genotoxicity against Salmonella typhimurium TA1535/pSK1002 assessed as growth factor ratio at 1.25 mg/ml by umuC assay in presence of S9 fraction; format: toxicity, organism-based; conditions: salmonella enterica subsp. enterica serovar typhimurium; summary of the method: as §1
[22] = tested on: Salmonella typhimurium; experiment: Genotoxicity against Salmonella typhimurium TA100 assessed as fold increase in revertants at 0.156 mg/ml after 90 mins by Ames MPF test in absence of S9 fraction relative to baseline; format: toxicity, organism-based; conditions: salmonella enterica subsp. enterica serovar typhimurium, 1.5 h; summary of the method: as §2
[23] = tested on: Salmonella typhimurium; experiment: Genotoxicity against Salmonella typhimurium TA98 assessed as fold increase in revertants at 0.3125 mg/ml after 90 mins by Ames MPF test in presence of S9 fraction relative to baseline; format: toxicity, organism-based; conditions: salmonella enterica subsp. enterica serovar typhimurium, s9, 1.5 h; summary of the method: as §2

Row | SMILES | Ratio [1] | fold change (FC) [2] | Ratio [3] | MIC [4] | Ratio [5] | Ratio [6] | fold change (FC) [7] | MIC [8] | MIC [9] | fold change (FC) [10] | fold induction at 1.25 mg/ml [11] | MIC [12] | fold change (FC) [13] | fold change (FC) [14] | MIC [15] | fold change (FC) [16] | IC50 [17] | fold change (FC) [18] | Ratio [19] | MIC [20] | other results
1 | Cn1nnnc1SCC(=O)N/N=C/c1ccccc1[N+](=O)[O-] | 1.509 | 1.67 | 1.068 | 250 µg/mL (≈ 778 µM) | 1.014 | 1.281 | 1.63 | 500 µg/mL (≈ 1560 µM) | 500 µg/mL (≈ 1560 µM) | 1.35 | 1.18 | 500 µg/mL (≈ 1560 µM) | 2.22 | 1.33 | 250 µg/mL (≈ 778 µM) | 1.08 | 1.6 mM | 2 | 0.922 | 125 µg/mL (≈ 389 µM) | Ratio [21]: 0.879; fold change (FC) [22]: 1.67; fold change (FC) [23]: 1.22
2 | CN(C)c1ccc(/C=N/NC(=O)CSc2nnnn2C)cc1 | 1.36 | 1.19 | 0.962 | 50 µg/mL (≈ 157 µM) | 0.598 | 2.781 | 0.32 | 125 µg/mL (≈ 391 µM) | 500 µg/mL (≈ 1570 µM) | 0.33 | 0.67 | 125 µg/mL (≈ 391 µM) | 1.14 | 1 | 125 µg/mL (≈ 391 µM) | 0.47 | 0.1 mM | 0.86 | 1.992 | 62.5 µg/mL (≈ 196 µM) | Ratio [21]: 1.538; fold change (FC) [22]: 1.9; fold change (FC) [23]: 0.57
3 | Cn1nnnc1SCC(=O)N/N=C/c1ccc(O)cc1 | 1.181 | 0.41 | 1.009 | 500 µg/mL (≈ 1710 µM) | 0.657 | 2.049 | 0.52 | 500 µg/mL (≈ 1710 µM) | 1000 µg/mL (≈ 3420 µM) | 0.63 | 0.699 | 500 µg/mL (≈ 1710 µM) | 0.53 | 0.91 | 500 µg/mL (≈ 1710 µM) | 0.63 | > 10 mM | 0.63 | 1.663 | 500 µg/mL (≈ 1710 µM) | Ratio [21]: 1.277; fold change (FC) [22]: 0.66; fold change (FC) [23]: 0.53
4 | COc1ccc(/C=N/NC(=O)CSc2nnnn2C)cc1 | 1.357 | 0.4 | 1.028 | 125 µg/mL (≈ 408 µM) | 0.681 | 1.99 | 0.16 | 500 µg/mL (≈ 1630 µM) | 250 µg/mL (≈ 816 µM) | 0.46 | 0.769 | 500 µg/mL (≈ 1630 µM) | 0.53 | 0.2 | 250 µg/mL (≈ 816 µM) | 0.77 | > 10 mM | 0.53 | 1.83 | 125 µg/mL (≈ 408 µM) | Ratio [21]: 1.294; fold change (FC) [22]: 0.7; fold change (FC) [23]: 0.84
5 | Cn1nnnc1SCC(=O)N/N=C/c1ccccc1F | 1.312 | 0.06 | 1.045 | 250 µg/mL (≈ 849 µM) | 0.352 | 3.877 | 0.64 | 125 µg/mL (≈ 425 µM) | 1000 µg/mL (≈ 3400 µM) | 0.66 | 0.548 | 250 µg/mL (≈ 849 µM) | 1.57 | 0.29 | 125 µg/mL (≈ 425 µM) | 0.51 | 9 mM | 1.28 | 1.699 | 500 µg/mL (≈ 1700 µM) | Ratio [21]: 1.163; fold change (FC) [22]: 0.23; fold change (FC) [23]: 0.71
